Activity and MIC data for five molecules are collected here from ChEMBL document CHEMBL1153795, “Aromatic cyclic peroxides and related keto-compounds from the Plakortis sp. component of a sponge consortium” (2009).

SMILES strings stand for the structures. In brackets after ≈: the same amount, converted by molar mass. Activity calls are given as the source filed them. The rule behind the calls is not given here.

The term MIC denotes the least concentration at which growth counts as inhibited. Low values mean inhibition by little substance, high ones a need for much substance.

One assay deals with Escherichia coli. Kind of assay: Antibacterial activity against Escherichia coli after 24 hrs by broth macridilution method. In kind it is functional, organism-based. The essentials: (§1)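 Broth macrodilution in LB medium (10 g/L Bactotryptone, 5 g/L Bactoyeast, 10 g/L NaCl, pH 7.5). Inoculum was set to 0.5 McFarland (2 × 10^8 cfu/mL) at 530 nm, then diluted 1:4000 to 50 000 cfu/mL. Tubes held eleven 2-fold dilutions (512–[…] µg/mL final) and were incubated 24 h at 37 °C. MIC90 was taken as the lowest concentration with no visible growth.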

The subject of another assay is Candida albicans. Put plainly: Antifungal activity against Candida albicans after 24 hrs by broth macridilution method. In kind it is functional, organism-based.
The test system of another assay is Staphylococcus aureus. Put plainly: Antibacterial activity against Staphylococcus aureus after 24 hrs by broth macridilution method. In kind it is functional. The essentials:
as §1

With `CC(=O)CC(C)CCCCCCCCc1ccccc1` (stereo unspecified), the result with Escherichia coli and with Candida albicans was inactive.
Take `CC(=O)CC(C)CCCCCC/C=C/c1ccccc1` (stereo unspecified): the result in the assay on Escherichia coli and with Candida albicans was inactive.
Regarding `CC(CCCCCCCCc1ccccc1)C[C@@]1(C)C[C@@H](C)[C@@](C)(O)OO1` (stereo partly specified), the outcome in the assay on Escherichia coli and in the assay with Candida albicans was inactive. This molecule also displayed a minimum inhibitory concentration (MIC) against Staphylococcus aureus of 64 µg/mL (≈ 170 µM).
With `CC(CCCCCC/C=C/c1ccccc1)C[C@@]1(C)C[C@@H](C)[C@@](C)(O)OO1` (stereo partly specified), the outcome with Escherichia coli and in the assay with Candida albicans was inactive.
In the case of `COC(=O)C[C@]1(O)OO[C@@](C)(C/C(C)=C/C=C/Cc2ccccc2)C[C@H]1C`, the outcome with Escherichia coli and with Candida albicans was inactive.
